Test results: ChEMBL document CHEMBL1806410, “Design and synthesis of pyridine-substituted itraconazole analogues with improved antifungal activities, water solubility and bioavailability” (Bioorg Med Chem Lett, 2011)
≈ marks a conversion by molar mass, not a printed value.

Tests used:
Type in all cases: functional
[1] = test system: Aspergillus flavus; experiment: Antifungal activity against Aspergillus flavus JLC 30784 by broth microdilution method
Summary of the method: (§1)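 MICs were determined by broth microdilution following NCCLS guidelines (M38-P for filamentous fungi). The panel covered four yeast species and two Aspergillus species, with two strains per species. Itraconazole served as positive control.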

[2] = test system: Pichia kudriavzevii; experiment: Antifungal activity against Candida krusei JLC 30366 by broth microdilution method; summary of the method: as §1
[3] = test system: Aspergillus flavus; experiment: Antifungal activity against Aspergillus flavus JLC 40437 by broth microdilution method; summary of the method: as §1
[4] = test system: Candida albicans; experiment: Antifungal activity against Candida albicans JLC 31374 by broth microdilution method; summary of the method: as §1
[5] = test system: Candida albicans; experiment: Antifungal activity against Candida albicans JLC 30364 by broth microdilution method; summary of the method: as §1
[6] = test system: Candida parapsilosis; experiment: Antifungal activity against Candida parapsilosis JLC 30275 by broth microdilution method; details: Lodderomyces parapsilosis; summary of the method: as §1
[7] = test system: Pichia kudriavzevii; experiment: Antifungal activity against Candida krusei JLC 30386 by broth microdilution method; summary of the method: as §1
[8] = test system: Aspergillus fumigatus; experiment: Antifungal activity against Aspergillus fumigatus JLC 30883 by broth microdilution method; summary of the method: as §1
[9] = test system: Cryptococcus neoformans; experiment: Antifungal activity against Cryptococcus neoformans JLC 50123 by broth microdilution method; summary of the method: as §1
[10] = test system: Candida parapsilosis; experiment: Antifungal activity against Candida parapsilosis JLC 30365 by broth microdilution method; details: Lodderomyces parapsilosis; summary of the method: as §1
[11] = test system: Aspergillus fumigatus; experiment: Antifungal activity against Aspergillus fumigatus JLC 30506 by broth microdilution method; summary of the method: as §1
[12] = test system: Cryptococcus neoformans; experiment: Antifungal activity against Cryptococcus neoformans JLC 50122 by broth microdilution method; summary of the method: as §1

Structure (SMILES) | MIC [1] | MIC [2] | MIC [3] | MIC [4] | MIC [5] | MIC [6] | MIC [7] | MIC [8] | MIC [9] | MIC [10] | MIC [11] | MIC [12]
O=c1n(-c2ccc(N3CCN(c4ccc(OC[C@H]5CO[C@](Cn6cncn6)(c6ccc(F)cc6F)O5)cc4)CC3)nc2)cnn1CCCO | 0.25 µg/mL (≈ 0.37 µM) | 0.0625 µg/mL (≈ 0.0925 µM) | 0.25 µg/mL (≈ 0.37 µM) | < 0.0625 µg/mL | < 0.0625 µg/mL | 0.0625 µg/mL (≈ 0.0925 µM) | 0.0625 µg/mL (≈ 0.0925 µM) | 1 µg/mL (≈ 1.48 µM) | < 0.0625 µg/mL | 0.0625 µg/mL (≈ 0.0925 µM) | 1 µg/mL (≈ 1.48 µM) | < 0.0625 µg/mL
CCC(C)n1ncn(-c2ccc(N3CCN(c4ccc(OC[C@H]5CO[C@](Cn6cncn6)(c6ccc(F)cc6F)O5)cc4)CC3)nc2)c1=O (stereo partly drawn) | 0.25 µg/mL (≈ 0.371 µM) | 0.125 µg/mL (≈ 0.186 µM) | 0.25 µg/mL (≈ 0.371 µM) | < 0.0038 µg/mL | < 0.0038 µg/mL | 0.25 µg/mL (≈ 0.371 µM) | 0.125 µg/mL (≈ 0.186 µM) | 0.0625 µg/mL (≈ 0.0928 µM) | 0.5 µg/mL (≈ 0.742 µM) | 0.25 µg/mL (≈ 0.371 µM) | 0.0625 µg/mL (≈ 0.0928 µM) | 0.5 µg/mL (≈ 0.742 µM)
O=c1n(-c2ccc(N3CCN(c4ccc(OC[C@H]5CO[C@](Cn6cncn6)(c6ccc(F)cc6F)O5)cc4)CC3)nc2)cnn1Cc1ccccc1 | 0.25 µg/mL (≈ 0.353 µM) | 0.5 µg/mL (≈ 0.706 µM) | 0.25 µg/mL (≈ 0.353 µM) | < 0.0038 µg/mL | < 0.0038 µg/mL | 0.25 µg/mL (≈ 0.353 µM) | 0.5 µg/mL (≈ 0.706 µM) | 0.125 µg/mL (≈ 0.177 µM) | 0.25 µg/mL (≈ 0.353 µM) | 0.25 µg/mL (≈ 0.353 µM) | 0.125 µg/mL (≈ 0.177 µM) | 0.25 µg/mL (≈ 0.353 µM)
CC(C)(CO)Cn1ncn(-c2ccc(N3CCN(c4ccc(OC[C@H]5CO[C@](Cn6cncn6)(c6ccc(F)cc6F)O5)cc4)CC3)nc2)c1=O | 0.125 µg/mL (≈ 0.178 µM) | 0.25 µg/mL (≈ 0.355 µM) | 0.125 µg/mL (≈ 0.178 µM) | 0.0625 µg/mL (≈ 0.0888 µM) | 0.0625 µg/mL (≈ 0.0888 µM) | 0.5 µg/mL (≈ 0.71 µM) | 0.25 µg/mL (≈ 0.355 µM) | 0.125 µg/mL (≈ 0.178 µM) | 0.125 µg/mL (≈ 0.178 µM) | 0.5 µg/mL (≈ 0.71 µM) | 0.125 µg/mL (≈ 0.178 µM) | 0.125 µg/mL (≈ 0.178 µM)
CC(CO)Cn1ncn(-c2ccc(N3CCN(c4ccc(OC[C@H]5CO[C@](Cn6cncn6)(c6ccc(F)cc6F)O5)cc4)CC3)nc2)c1=O (stereo partly drawn) | > 0.5 µg/mL | 0.125 µg/mL (≈ 0.181 µM) | > 0.5 µg/mL | 0.0625 µg/mL (≈ 0.0906 µM) | 0.0625 µg/mL (≈ 0.0906 µM) | – | 0.125 µg/mL (≈ 0.181 µM) | > 32 µg/mL | 0.0625 µg/mL (≈ 0.0906 µM) | 2 µg/mL (≈ 2.9 µM) | > 32 µg/mL | 0.0625 µg/mL (≈ 0.0906 µM)
CC(CO)n1ncn(-c2ccc(N3CCN(c4ccc(OC[C@H]5CO[C@](Cn6cncn6)(c6ccc(F)cc6F)O5)cc4)CC3)nc2)c1=O (stereo partly drawn) | 0.25 µg/mL (≈ 0.37 µM) | > 2 µg/mL | 0.25 µg/mL (≈ 0.37 µM) | < 0.0625 µg/mL | < 0.0625 µg/mL | < 0.0625 µg/mL | > 2 µg/mL | 1 µg/mL (≈ 1.48 µM) | < 0.0625 µg/mL | < 0.0625 µg/mL | 1 µg/mL (≈ 1.48 µM) | < 0.0625 µg/mL
CC(CCO)n1ncn(-c2ccc(N3CCN(c4ccc(OC[C@H]5CO[C@](Cn6cncn6)(c6ccc(F)cc6F)O5)cc4)CC3)nc2)c1=O (stereo partly drawn) | 4 µg/mL (≈ 5.8 µM) | 2 µg/mL (≈ 2.9 µM) | 4 µg/mL (≈ 5.8 µM) | < 0.0625 µg/mL | < 0.0625 µg/mL | < 0.0625 µg/mL | 2 µg/mL (≈ 2.9 µM) | 4 µg/mL (≈ 5.8 µM) | 0.0625 µg/mL (≈ 0.0906 µM) | < 0.0625 µg/mL | 4 µg/mL (≈ 5.8 µM) | 0.0625 µg/mL (≈ 0.0906 µM)
CCC(C)n1ncn(-c2ccc(N3CCN(c4ccc(OC[C@H]5CO[C@](Cn6cncn6)(c6ccc(F)cc6F)O5)cc4)CC3)cn2)c1=O (stereo partly drawn) | 0.5 µg/mL (≈ 0.742 µM) | 0.0625 µg/mL (≈ 0.0928 µM) | 0.5 µg/mL (≈ 0.742 µM) | 0.03 µg/mL (≈ 0.0445 µM) | 0.03 µg/mL (≈ 0.0445 µM) | 0.5 µg/mL (≈ 0.742 µM) | 0.0625 µg/mL (≈ 0.0928 µM) | 0.5 µg/mL (≈ 0.742 µM) | 1 µg/mL (≈ 1.48 µM) | 0.5 µg/mL (≈ 0.742 µM) | 0.5 µg/mL (≈ 0.742 µM) | 1 µg/mL (≈ 1.48 µM)
CC(C)Cn1ncn(-c2ccc(N3CCN(c4ccc(OC[C@H]5CO[C@](Cn6cncn6)(c6ccc(F)cc6F)O5)cc4)CC3)cn2)c1=O | 0.0625 µg/mL (≈ 0.0928 µM) | 0.125 µg/mL (≈ 0.186 µM) | 0.0625 µg/mL (≈ 0.0928 µM) | 0.015 µg/mL (≈ 0.0223 µM) | 0.015 µg/mL (≈ 0.0223 µM) | 0.25 µg/mL (≈ 0.371 µM) | 0.125 µg/mL (≈ 0.186 µM) | 0.125 µg/mL (≈ 0.186 µM) | 0.25 µg/mL (≈ 0.371 µM) | 0.25 µg/mL (≈ 0.371 µM) | 0.125 µg/mL (≈ 0.186 µM) | 0.25 µg/mL (≈ 0.371 µM)
CCC(CC)n1ncn(-c2ccc(N3CCN(c4ccc(OC[C@H]5CO[C@](Cn6cncn6)(c6ccc(F)cc6F)O5)cc4)CC3)cn2)c1=O | 0.0625 µg/mL (≈ 0.0909 µM) | 0.125 µg/mL (≈ 0.182 µM) | 0.0625 µg/mL (≈ 0.0909 µM) | 0.0625 µg/mL (≈ 0.0909 µM) | 0.0625 µg/mL (≈ 0.0909 µM) | 0.5 µg/mL (≈ 0.727 µM) | 0.125 µg/mL (≈ 0.182 µM) | 0.5 µg/mL (≈ 0.727 µM) | 0.125 µg/mL (≈ 0.182 µM) | 0.5 µg/mL (≈ 0.727 µM) | 0.5 µg/mL (≈ 0.727 µM) | 0.125 µg/mL (≈ 0.182 µM)
CC(CO)n1ncn(-c2ccc(N3CCN(c4ccc(OC[C@H]5CO[C@](Cn6cncn6)(c6ccc(F)cc6F)O5)cc4)CC3)cn2)c1=O (stereo partly drawn) | 0.125 µg/mL (≈ 0.185 µM) | 0.0625 µg/mL (≈ 0.0925 µM) | 0.125 µg/mL (≈ 0.185 µM) | 0.0625 µg/mL (≈ 0.0925 µM) | 0.0625 µg/mL (≈ 0.0925 µM) | 0.5 µg/mL (≈ 0.74 µM) | 0.0625 µg/mL (≈ 0.0925 µM) | 1 µg/mL (≈ 1.48 µM) | 0.0625 µg/mL (≈ 0.0925 µM) | 0.5 µg/mL (≈ 0.74 µM) | 1 µg/mL (≈ 1.48 µM) | 0.0625 µg/mL (≈ 0.0925 µM)
O=c1n(-c2ccc(N3CCN(c4ccc(OC[C@H]5CO[C@](Cn6cncn6)(c6ccc(F)cc6F)O5)cc4)CC3)cn2)cnn1CCO | 0.03 µg/mL (≈ 0.0453 µM) | 0.03 µg/mL (≈ 0.0453 µM) | 0.03 µg/mL (≈ 0.0453 µM) | < 0.0156 µg/mL | < 0.0156 µg/mL | 0.0156 µg/mL (≈ 0.0236 µM) | 0.03 µg/mL (≈ 0.0453 µM) | 0.5 µg/mL (≈ 0.756 µM) | < 0.0156 µg/mL | 0.0156 µg/mL (≈ 0.0236 µM) | 0.5 µg/mL (≈ 0.756 µM) | < 0.0156 µg/mL
